Test results taken from ChEMBL document CHEMBL1138547, “Synthesis, biological evaluation and 2D-QSAR analysis of benzoxazoles as antimicrobial agents” (2009).
In brackets after ≈: the same amount, converted by molar mass.

Key:
Format in all cases: functional
[1] = tested on: Klebsiella pneumoniae; assay: Antimicrobial activity against Klebsiella pneumoniae RSHM 574 after 24 hrs
Method in brief: (§1)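 MIC by twofold serial dilution in Mueller-Hinton broth (MHB); MHB also used to dilute the bacterial suspension. Wells held 10^3 cfu/ml bacteria after inoculation. Controls: 80% DMSO, 20% EtOH, methanol, DMSO, PBS, organism alone and medium alone. Triplicate in each run. MIC taken as the lowest concentration completely inhibiting macroscopic growth.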

[2] = tested on: Klebsiella pneumoniae; assay: Antimicrobial activity against multidrug-resistant Klebsiella pneumoniae after 24 hrs
Method in brief: (§2)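 Twofold serial broth dilution in Mueller-Hinton broth. MHB was used both to dilute the bacterial suspension and for the twofold compound dilutions, giving 10^3 cfu/ml bacteria per well after inoculation. Solvent, medium and organism-only wells served as controls. Each organism was run in triplicate.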

[3] = tested on: Escherichia coli; assay: Antimicrobial activity against Escherichia coli ATCC 25922 after 24 hrs; method in brief: as §1
[4] = tested on: Escherichia coli; assay: Antimicrobial activity against multidrug-resistant Escherichia coli after 24 hrs; method in brief: as §2
[5] = tested on: Pseudomonas aeruginosa; assay: Antimicrobial activity against Pseudomonas aeruginosa ATCC […] after 24 hrs; method in brief: as §1
[6] = tested on: Bacillus subtilis; assay: Antimicrobial activity against Bacillus subtilis ATCC 6633 after 24 hrs; method in brief: as §1
[7] = tested on: Bacillus subtilis; assay: Antimicrobial activity against ceftriazone-resistant Bacillus subtilis after 24 hrs; method in brief: as §2
[8] = tested on: Staphylococcus aureus; assay: Antimicrobial activity against Staphylococcus aureus ATCC 25923 after 24 hrs; method in brief: as §2
[9] = tested on: Staphylococcus aureus; assay: Antimicrobial activity against multidrug-resistant Staphylococcus aureus after 24 hrs; method in brief: as §2
[10] = tested on: Candida albicans; assay: Antimicrobial activity against Candida albicans ATCC 10231 after 24 to 48 hrs
Method in brief: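 Twofold serial dilution following CLSI M27-A. Yeast suspension made at 10^4 cfu/ml by diluting a fresh culture at McFarland 0.5 (10^6 cfu/ml). Inoculated into the diluted compound, incubated at 35 °C in a humid chamber, read after 48 h. Triplicate in each run. MIC is the lowest concentration completely inhibiting macroscopic growth.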

[11] = tested on: Candida albicans; assay: Antimicrobial activity against multidrug-resistant Candida albicans isolates after 24 to 48 hrs
Method in brief: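 Yeast broth microdilution following CLSI M27-A, with Sabouraud dextrose medium noted for antifungal assays. Fresh cultures at McFarland 0.5 (10^6 cfu/ml) were diluted to 10^4 cfu/ml and inoculated into twofold compound dilutions. Trays were incubated at 35 °C in a humid chamber and read at 48 h, in triplicate. MIC was the lowest concentration giving complete macroscopic growth inhibition.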

[12] = Bacillus subtilis, ATCC 6633, 24 h

Row | Compound | MIC ([1]; RSHM 574, 24 h) [µg/mL] | MIC [2] [µg/mL] | MIC ([3]; ATCC 25922, 24 h) [µg/mL] | MIC [4] [µg/mL] | MIC [5] [µg/mL] | log(1/C) [6] | MIC [6, 12] [µg/mL] | MIC [7] [µg/mL] | MIC ([8]; ATCC 25923, 24 h) [µg/mL] | MIC [9] [µg/mL] | MIC [10] [µg/mL] | MIC [11] [µg/mL] | MIC [1] [µg/mL] | MIC [3] [µg/mL] | MIC [6] [µg/mL] | MIC [8] [µg/mL]
1 | CCc1ccc(-c2nc3cc([N+](=O)[O-])ccc3o2)cc1 | 50 (≈ 186 µM) | 100 (≈ 373 µM) | 50 (≈ 186 µM) | 100 (≈ 373 µM) | 50 (≈ 186 µM) | 3.73 | 50 (≈ 186 µM) | 25 (≈ 93.2 µM) | 100 (≈ 373 µM) | 100 (≈ 373 µM) | 50 (≈ 186 µM) | 100 (≈ 373 µM) | – | – | – | –
2 | Cc1ccc2oc(-c3ccc(Cl)cc3)nc2c1 | – | – | – | – | – | 4.29 | 12.5 (≈ 51.3 µM) | – | – | – | – | – | – | – | – | –
3 | CCc1ccc(-c2nc3ccc(N)cc3o2)cc1 | 50 (≈ 210 µM) | 100 (≈ 420 µM) | 50 (≈ 210 µM) | 100 (≈ 420 µM) | 50 (≈ 210 µM) | 3.678 | 50 (≈ 210 µM) | 100 (≈ 420 µM) | 100 (≈ 420 µM) | 100 (≈ 420 µM) | 50 (≈ 210 µM) | 50 (≈ 210 µM) | – | – | – | –
4 | Cc1ccc2oc(-c3ccc(Br)cc3)nc2c1 | – | – | – | – | – | 4.363 | 12.5 (≈ 43.4 µM) | – | – | – | – | – | – | – | – | –
5 | Cc1ccc2oc(-c3ccccc3F)nc2c1 | – | – | – | – | – | 3.959 | 25 (≈ 110 µM) | – | – | – | – | – | – | – | – | –
6 | Cc1ccc(Cc2nc3cc([N+](=O)[O-])ccc3o2)cc1 | 50 (≈ 186 µM) | 50 (≈ 186 µM) | 50 (≈ 186 µM) | 50 (≈ 186 µM) | 50 (≈ 186 µM) | 3.73 | 50 (≈ 186 µM) | 50 (≈ 186 µM) | 50 (≈ 186 µM) | 50 (≈ 186 µM) | 50 (≈ 186 µM) | 25 (≈ 93.2 µM) | – | – | – | –
7 | Cc1ccc2nc(-c3ccc(Cl)cc3)oc2c1 | – | – | – | – | – | 4.29 | 12.5 (≈ 51.3 µM) | – | – | – | – | – | – | – | – | –
8 | GENTAMICIN SULFATE | – | 64 | – | 1 | 2 | – | – | 512 | – | 1020 | – | – | 8 | 0.5 | 1 | 0.06
9 | O=[N+]([O-])c1ccc2oc(-c3ccc(F)cc3)nc2c1 | 50 (≈ 194 µM) | 100 (≈ 387 µM) | 50 (≈ 194 µM) | 100 (≈ 387 µM) | 50 (≈ 194 µM) | 3.713 | 50 (≈ 194 µM) | 25 (≈ 96.8 µM) | 100 (≈ 387 µM) | 100 (≈ 387 µM) | 50 (≈ 194 µM) | 100 (≈ 387 µM) | – | – | – | –
10 | Cc1ccc2oc(-c3ccc([N+](=O)[O-])cc3)nc2c1 | – | – | – | – | – | 4.609 | 6.25 (≈ 24.6 µM) | – | – | – | – | – | – | – | – | –
11 | OC(Cn1cncn1)(Cn1cncn1)c1ccc(F)cc1F [FLUCONAZOLE] | – | – | – | – | – | – | – | – | – | – | 1 (≈ 3.27 µM) | 64 (≈ 209 µM) | – | – | – | –
12 | O=[N+]([O-])c1ccc2nc(-c3ccc(Br)cc3)oc2c1 | 50 (≈ 157 µM) | 100 (≈ 313 µM) | 50 (≈ 157 µM) | 25 (≈ 78.3 µM) | 50 (≈ 157 µM) | 4.407 | 12.5 (≈ 39.2 µM) | 50 (≈ 157 µM) | 100 (≈ 313 µM) | 400 (≈ 1250 µM) | 100 (≈ 313 µM) | 50 (≈ 157 µM) | – | – | – | –
13 | Nc1ccc2oc(-c3ccc(F)cc3)nc2c1 | 50 (≈ 219 µM) | 100 (≈ 438 µM) | 50 (≈ 219 µM) | 100 (≈ 438 µM) | 50 (≈ 219 µM) | 3.96 | 25 (≈ 110 µM) | 50 (≈ 219 µM) | 50 (≈ 219 µM) | 100 (≈ 438 µM) | 50 (≈ 219 µM) | 50 (≈ 219 µM) | – | – | – | –
14 | Nc1ccc2nc(-c3ccc(F)cc3)oc2c1 | 50 (≈ 219 µM) | 100 (≈ 438 µM) | 50 (≈ 219 µM) | 100 (≈ 438 µM) | 50 (≈ 219 µM) | 3.659 | 50 (≈ 219 µM) | 50 (≈ 219 µM) | 100 (≈ 438 µM) | 100 (≈ 438 µM) | 50 (≈ 219 µM) | 50 (≈ 219 µM) | – | – | – | –
15 | CO[C@H]1/C=C/O[C@@]2(C)Oc3c(C)c(O)c4c(O)c(c(/C=N/N5CCN(C)CC5)c(O)c4c3C2=O)NC(=O)/C(C)=C\C=C\[C@H](C)[C@H](O)[C@@H](C)[C@@H](O)[C@@H](C)[C@H](OC(C)=O)[C@@H]1C [RIFAMPIN] | 16 (≈ 19.4 µM) | 256 (≈ 311 µM) | 8 (≈ 9.72 µM) | 64 (≈ 77.8 µM) | 32 (≈ 38.9 µM) | – | – | 256 (≈ 311 µM) | 0.5 (≈ 0.608 µM) | 8 (≈ 9.72 µM) | – | – | – | – | – | –
16 | Nc1ccc2nc(-c3ccc(Br)cc3)oc2c1 | 50 (≈ 173 µM) | 100 (≈ 346 µM) | 50 (≈ 173 µM) | 50 (≈ 173 µM) | 50 (≈ 173 µM) | 4.063 | 25 (≈ 86.5 µM) | 25 (≈ 86.5 µM) | 100 (≈ 346 µM) | 100 (≈ 346 µM) | 100 (≈ 346 µM) | 50 (≈ 173 µM) | – | – | – | –
